Measurements published in PubChem BioAssay.
Inconclusive results are not listed. Calls of active or inactive are those of the source.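 How the source made its calls, unless noted: active means viability at or below 27.92% in each of two runs, the all-compound median minus 4 SD; inconclusive means no clear call, values can overlap the other calls; inactive means the rest.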

Tests used:
[1] = OD615 S. cerevisiae growth inhibition, permissive medium, pilot counter-assay, permissive growth control for S. cerevisiae lifespan shortening project (AID 705;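 active means growth inhibition above 25% in both replicates, a cutoff set 3 SD above the mean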); conditions: OD615, 24 h, at 10 µM, stronger effect = higher value
Procedure, shortened: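 System: S. cerevisiae with engineered DeaD lifespan system. Medium: SC raffinose/galactose permissive medium. Doses: single compound dose of 10 µM, 0.25% DMSO final. Schedule: 24 h exposure, 30 °C. Measured by: OD615 turbidity read. Read-out: growth inhibition.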

[2] = Restrictive medium S. cerevisiae growth inhibition, OD615, pilot screen of yeast lifespan reduction project, restrictive growth control (AID 706;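 active means growth inhibition above a set limit, 3 SD over mean compound inhibition, in both replicates, cut at about 43% in these data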;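 further: modified DeaD lifespan yeast strain shifted to restrictive glucose medium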); conditions: OD615, 48 h, at 10 µM, stronger effect = higher value
Procedure, shortened: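 Assay system – genetically modified Saccharomyces cerevisiae, DeaD replicative lifespan assay strain · Medium – CSMM-D glucose medium · Doses – 10 µM compound, 0.25% DMSO · Times – 4 h pre-incubation, 48 h exposure at 30 °C · Signal – optical density at 615 nm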

[3] = viability gain of MRP-1-high H69AR cells under doxorubicin, pilot screen, MRP-1 activator project, CellTiter-Glo, duplicate (AID 807;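 active means viability increase at or above a cutoff of the median across tested compounds plus 3 SD, cut at about 8.5% in these data, passing the limit was not always enough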;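 further: compound pretreatment 18-22 h then 72 h combined with doxorubicin; 0% = doxorubicin alone and 100% = vehicle without doxorubicin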); conditions: H69AR viability with doxorubicin, CellTiter-Glo luminescence; at 10 µM; stronger effect = higher value
[4] = growth suppression of beta-catenin knockout HCT116, pilot screen, human colon tumor cells (AID 823;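 active means cell viability at or below a set limit in both duplicate runs, the limit being the all-compound median minus 4 SD, cut at about 23% in these data, passing the limit was not always enough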;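 further: 0% = wells killed by 20 µM Hyamine and 100% = untreated DMSO cell wells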); conditions: CellTiter-Glo, 60 h, at 10 µM, stronger effect = lower value
[5] = growth suppression of PTEN-deleted HCT116, pilot screen, cell-based, HCT116 clonal line, CellTiter-Glo (AID 824); conditions: 60 h, at 10 µM, stronger effect = lower value;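 further: 0% = 20 µM Hyamine control and 100% = vehicle cell control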
[6] = inhibitors of the yeast RAM network, pilot screen, dse1pr::URA3 reporter, 5-FOA selection (AID 869;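 active means inhibition over a set limit, the all-compound mean plus 3 SD, in both replicate runs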;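 further: 0% = DMSO wells with no growth and 100% = 10 µM 1-NA-PP1 with full growth; RAM network block rescues cells from 5-FOA so hits raise OD615 growth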); conditions: S. cerevisiae dse1pr::URA3 5-FOA growth, OD615, 2 d; at 10 µM; stronger effect = higher value; strain carries analog-sensitive mutant Cbk1 kinase
[7] = RAM signaling pathway blockade in yeast – S. cerevisiae, Pdr1DBD-CYC8 efflux-inhibited sensitized strain, primary screen (AID 1298;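 active means RAM network inhibition above 8.4% in each of two replicates, 3 SD over the compound average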;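 further: 0% = DMSO untreated cells without growth and 100% = 10 µM 1-NA-PP1 full growth; higher means more yeast growth rescued from 5-FOA killing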); conditions: S. cerevisiae cbk1-as DSE1-URA3 strain, 5-FOA growth OD615, 2 d; at 50 µM; stronger effect = higher value

Cc1noc(C)c1S(=O)(=O)NC1CCN(Cc2ccccc2)CC1
inactive: growth inhibition [1] -12.1% | growth inhibition [2] -2.23% | viability increase [3] -0.68% | viability [4] 95.8% | viability [5] 94.1% | inhibition [6] 3.14% | RAM network inhibition [7] 4.49%

CCOc1ccc(C2CC(c3cccc(OC)c3)Nc3ncnn32)cc1 (stereo not drawn)
inactive: growth inhibition [1] -2.08% | growth inhibition [2] -1.26% | viability increase [3] -0.82% | viability [4] 94% | viability [5] 90% | inhibition [6] 1.15% | RAM network inhibition [7] 1.4%

C=CCn1c(=O)c2c(nc3n2CC(C)CN3c2cccc(OC)c2)n(C)c1=O (stereo not drawn)
inactive: growth inhibition [1] -16.1% | growth inhibition [2] -8.79% | viability increase [3] -3.27% | viability [4] 97.7% | viability [5] 98.8% | inhibition [6] 1.56% | RAM network inhibition [7] 5.52%

CCOC(=O)c1sc2nc(NC(=O)c3cccs3)sc2c1C
inactive: growth inhibition [1] 5.51% | growth inhibition [2] -2.37% | viability increase [3] -1.92% | viability [4] 92.5% | viability [5] 87.4% | inhibition [6] -0.28% | RAM network inhibition [7] -0.16%

CC1CN(Cc2nc3c(c(=O)n(C)c(=O)n3C)n2Cc2ccccc2)CC(C)O1 (stereo not drawn)
inactive: growth inhibition [1] -2.62% | growth inhibition [2] 3.58% | viability increase [3] -0.81% | viability [4] 106% | viability [5] 100% | inhibition [6] 0.15% | RAM network inhibition [7] 2.1%

CCC(C)(C(=O)NC1CCCCC1)N(Cc1ccco1)C(=O)CC1NC(=O)NC1=O (stereo not drawn)
inactive: growth inhibition [1] -7.46% | growth inhibition [2] -7.12% | viability increase [3] -3.95% | viability [4] 97% | viability [5] 94.9% | inhibition [6] 1.58% | RAM network inhibition [7] 1.8%

CCOC(=O)CSC(CC)C(=O)Nc1nnc(CC)s1 (stereo not drawn)
inactive: growth inhibition [1] -15.4% | growth inhibition [2] -6% | viability increase [3] 2.67% | viability [4] 102% | viability [5] 96.6% | inhibition [6] 0.62% | RAM network inhibition [7] -0.27%

O=C(NCCN1CCCC1)c1ccc(CS(=O)(=O)c2c(Cl)cccc2Cl)o1
inactive: growth inhibition [1] -6.75% | growth inhibition [2] -20.8% | viability increase [3] -0.97% | viability [4] 106% | viability [5] 102% | inhibition [6] 1.5% | RAM network inhibition [7] 2.61%

CCOC(=O)C(C(=O)Nc1ccccc1)C1CCCCC1 (stereo not drawn)
inactive: growth inhibition [1] -7.22% | growth inhibition [2] 1.79% | viability increase [3] -5.02% | viability [4] 86.1% | viability [5] 86.7% | inhibition [6] -0.18% | RAM network inhibition [7] 3.67%

CCOC(=O)C1CCCN(C(=O)Cn2nc(CC)n3c(cc4sccc43)c2=O)C1 (stereo not drawn)
inactive: growth inhibition [1] -3.41% | growth inhibition [2] -9.06% | viability increase [3] -0.92% | viability [4] 105% | viability [5] 105% | inhibition [6] 1.33% | RAM network inhibition [7] 8.75%

CCOC(=O)Cn1c(=O)oc2cc(S(=O)(=O)Nc3ccc(N(CC)CC)cc3C)ccc21
inactive: growth inhibition [1] -11.3% | growth inhibition [2] -8.05% | viability increase [3] 0.16% | viability [4] 85.6% | viability [5] 86.6% | inhibition [6] 1.81% | RAM network inhibition [7] 9.51%

COc1ccccc1CNC(=O)COC(=O)c1ccc(NC(N)=O)cc1
inactive: growth inhibition [1] -12.7% | growth inhibition [2] -13.7% | viability increase [3] -0.98% | viability [4] 96.5% | viability [5] 97.9% | inhibition [6] 0.56% | RAM network inhibition [7] 5.2%

O=C(Nc1ccc(-c2nc3cccnc3s2)cc1)c1ccco1
inactive: growth inhibition [1] -4.68% | growth inhibition [2] 9.91% | viability increase [3] -3.43% | viability [4] 90% | viability [5] 80.4% | inhibition [6] 1.75% | RAM network inhibition [7] -1.95%

COc1ccccc1C(=O)NC(C)c1nc2ccccc2[nH]1 (stereo not drawn)
inactive: growth inhibition [1] -3.51% | growth inhibition [2] -5.35% | viability increase [3] 2.18% | viability [4] 99% | viability [5] 93% | inhibition [6] 3.37% | RAM network inhibition [7] 1.06%

Cn1c(=O)c2c(nc(CN3CCN(Cc4ccccc4)CC3)n2Cc2ccc(Cl)cc2)n(C)c1=O
active: viability [4] 8.81% | viability [5] 10.3%
inactive: growth inhibition [1] -2.47% | growth inhibition [2] -13.5% | viability increase [3] -6.52% | inhibition [6] 1.27% | RAM network inhibition [7] 2.33%

CCOc1cc(CN2CCN(c3cccc(C(F)(F)F)c3)CC2)ccc1O
inactive: growth inhibition [1] -9.48% | growth inhibition [2] -4.3% | viability increase [3] -5.3% | viability [4] 82.7% | viability [5] 82.9% | inhibition [6] 1.4% | RAM network inhibition [7] 0.97%

CCOC(=O)c1ccc2[nH]c(C)cc(=O)c2c1
inactive: growth inhibition [1] -1.86% | growth inhibition [2] 1.21% | viability increase [3] -0.4% | viability [4] 98% | viability [5] 98% | inhibition [6] 1.35% | RAM network inhibition [7] 9.46%

O=S(=O)(NC1CCCCC1)c1ccc(Br)cc1
inactive: growth inhibition [1] 2.22% | growth inhibition [2] 1.47% | viability increase [3] -2.36% | viability [4] 89.3% | viability [5] 89.8% | inhibition [6] 0.065% | RAM network inhibition [7] 2.96%

Cc1oc(-c2ccc(Cl)cc2)nc1CS(=O)CC(=O)NCCN1CCCC1 (stereo not drawn)
inactive: growth inhibition [1] -4.58% | growth inhibition [2] -1.17% | viability increase [3] -1.14% | viability [4] 91.1% | viability [5] 91.4% | inhibition [6] 1.06% | RAM network inhibition [7] 8.14%

O=C1CC(c2ccc(Cl)c(Cl)c2)CC(O)=C1C=NCCN1CCNCC1 (stereo not drawn)
inactive: growth inhibition [1] -11.8% | growth inhibition [2] -7.73% | viability increase [3] -1.07% | viability [4] 90.4% | viability [5] 96.6% | inhibition [6] 0.46% | RAM network inhibition [7] -1.78%

Cn1c(=O)c2cc(S(=O)(=O)NC(C(=O)Nc3cccnc3)c3ccccc3)ccc2n(C)c1=O (stereo not drawn)
inactive: growth inhibition [1] -3.52% | growth inhibition [2] -1.8% | viability increase [3] -2.15% | viability [4] 99% | viability [5] 91.9% | inhibition [6] 1.96% | RAM network inhibition [7] 0.58%

CCOc1ccc(C2CC(c3ccc(CC)cc3)n3nc(N)nc3N2)cc1 (stereo not drawn)
inactive: growth inhibition [1] 1.88% | growth inhibition [2] 21% | viability increase [3] 2.68% | viability [4] 91.5% | viability [5] 83.5% | inhibition [6] 1.54% | RAM network inhibition [7] 3.52%

CCOc1ccc(N(CC(=O)Nc2ccccc2)S(C)(=O)=O)cc1
inactive: growth inhibition [1] 0.69% | growth inhibition [2] -1.96% | viability increase [3] -1.68% | viability [4] 102% | viability [5] 97.4% | inhibition [6] -0.325% | RAM network inhibition [7] 4.68%

COc1ccccc1NC(=O)C1=C(C)Nc2nnnn2C1c1cccc(C)c1 (stereo not drawn)
inactive: growth inhibition [1] -13.2% | growth inhibition [2] -18.7% | viability increase [3] -5.73% | viability [4] 82.3% | viability [5] 80.8% | inhibition [6] 3.79% | RAM network inhibition [7] 2.19%
